Assay outcomes (PubChem)
The sample as a whole holds a higher share of hits than the screen did.
S1P4 agonist: activates the human S1P4 receptor; O95977; 220,000 tested, 0.35% active; AID 1509; S1P4-expressing cell line, agonist reporter assay; activation, % at 4.98 µM; in the data active = activation above about 11%
Target sequence (O95977 whole entry, looked up): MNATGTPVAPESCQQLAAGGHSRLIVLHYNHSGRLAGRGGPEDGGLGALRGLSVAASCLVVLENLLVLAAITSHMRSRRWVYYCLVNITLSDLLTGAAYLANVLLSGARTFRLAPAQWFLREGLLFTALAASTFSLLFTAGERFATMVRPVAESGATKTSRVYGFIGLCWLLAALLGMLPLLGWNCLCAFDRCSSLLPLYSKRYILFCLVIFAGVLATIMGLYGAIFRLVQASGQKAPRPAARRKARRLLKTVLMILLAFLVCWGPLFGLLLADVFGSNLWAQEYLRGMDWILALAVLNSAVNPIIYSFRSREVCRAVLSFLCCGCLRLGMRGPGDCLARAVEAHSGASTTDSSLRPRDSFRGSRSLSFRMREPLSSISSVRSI
S1P3 antagonist: S1P3 (human) receptor antagonism. CHO S1P3 NFAT-BLA reporter, FRET fluorescence, antagonist mode. Q99500. 170,000 tested, 0.27% active. inhibition, % at 4.98 µM;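 active = inhibition above the plate cutoff, the mean inhibition of test wells on that plate plus 3 SD, cut at about 28% in these data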;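 note: cells challenged with S1P at its EC80 of 0.8 µM; blue over green emission ratio from cleaved BLA substrate after 4 h stimulation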
Lmaj promast: Leishmania major promastigote growth inhibition. Leishmania major promastigotes, resazurin fluorescence viability. inhibition, % at 10 µM. 200,000 tested, 9% active. AID 1063; in the data active = inhibition above about 50%;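 note: promastigotes grown with compound for 44 hours at 28 °C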
S1P4 antag: antagonists of human S1P4 receptor | 220,000 tested, 0.26% active | O95977 | inhibition, % at 4.98 µM | S1P4-expressing cells, antagonist mode, reporter read-out | AID 1510; in the data active = inhibition above about 29%
Mdm2 ligase inh: inhibitors of human Mdm2 E3 ubiquitin ligase. signal enhancement, % at 5 µM. 210,000 tested, 0.11% active. cell-based MDM2 ubiquitination luciferase reporter, 2 h; 0 = plate control, 100 = twice control, blank-subtracted. Q00987. AID 1230;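 active = signal enhancement of 30% or more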;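 note: luminescence tracks abundance of the self-degrading MDM2-luciferase fusion protein; higher signal means inhibition of MDM2 E3 ligase activity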
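test system = mammalian cells stably expressing self-ubiquitinating, self-degrading MDM2 E3–luciferase fusion | quantity = 2000 cells/well | incubation = cell settling 4 h, compound treatment 2 h, both 37 °C | signal = luminescence with SteadyLite reagent, 15 min at room temperature | evaluation = % enhancement relative to plate controls after blank subtraction | benchmarks = plate controls and plate blanks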
Each line names hits and unclear results; the compound was inactive in the other large screens.

CN1CCCN(Cc2nc(-c3cccc(C(F)(F)F)c3)no2)CC1	Lmaj promast 99
O=C(Cn1nc(-c2ccc(Cl)cc2)c2ccccc2c1=O)NN1CCOCC1	none (no result: Lmaj promast)
COC(=O)c1ccc(CN2CCN(CC(C)C)C(CCO)C2)cc1 (stereo unspecified)	none (no result: Lmaj promast)
CCCCNC1C(CC)C(CCC)C(C#N)(C#N)C1(C#N)C#N (stereo unspecified)	none
CCN(CC)S(=O)(=O)c1ccc(N=NC2=C(O)CCCC2=O)cc1	none
CC(C)(C)NC(=O)c1nc2nc(-c3ccccc3)cc(C(F)(F)F)n2n1	none
COc1cc(C(=O)NC(=S)N(CCc2ccccc2)CCc2ccccc2)cc(OC)c1OC	Lmaj promast 99.3
C(=C1/CCCC2=C1Nc1ncnn1C2c1ccccc1)/c1ccccc1 (stereo unspecified)	Lmaj promast 100 (no result: S1P3 antagonist)
CCC(CO)[n+]1c(C)cc(/C=C2\Sc3ccccc3N2Cc2ccccc2)cc1C (stereo unspecified)	Lmaj promast 100
Cc1cccc(NC(=O)CSc2nc(N)c(NC(=O)c3cccs3)c(=O)[nH]2)c1C	none (no result: Mdm2 ligase inh)
OCCN1CCN(CC(O)COc2ccc(C34CC5CC(CC(C5)C3)C4)cc2)CC1 (stereo unspecified)	Lmaj promast 100
OC(COc1ccc2c(c1)OCO2)CN1CCc2ccccc2C1 (stereo unspecified)	Lmaj promast 74
Cc1csc(NC(=O)CSc2nnc(C)s2)n1	none
Cc1ccccc1NC(=S)N1CCCN(Cc2ccc(F)cc2)C1	Lmaj promast 86
OCC1(Cc2cccc(Cl)c2)CCCN(Cc2cn[nH]c2C2CCCCC2)C1 (stereo unspecified)	none
CCOc1ccccc1NC(=O)COC(=O)CSc1ccc(Cl)cc1	Lmaj promast 57
N=c1n(CCO)c2ccccc2n1CCOc1ccc(Cl)cc1Cl	Lmaj promast 98
Cc1nn(-c2ccccc2)c2c1C1(C(=O)N(C)c3ccccc31)C(C#N)=C(N)O2 (stereo unspecified)	none
CC(=O)Nc1ccc(NC(=O)COC(=O)c2cnccn2)cc1	none
CCC(=O)N1CCN(c2ccccc2NC(=O)c2ccc(-c3cccc([N+](=O)[O-])c3)o2)CC1	none
Nc1c(S(=O)(=O)c2ccccc2)c2nc3ccccc3nc2n1/N=C/c1ccco1	none (no result: S1P3 antagonist)
Cc1c(NC(=O)c2ncn[nH]2)cccc1-c1nc2ccccc2s1	Lmaj promast 100
N#C/C(=C\N1CCCCC1)S(=O)(=O)c1ccc(Cl)cc1	none (no result: Lmaj promast)
O=C(Oc1c(Cl)cc(Cl)c2cccnc12)c1cccc([N+](=O)[O-])c1	Lmaj promast 70.4
CC(C)Cc1cc(CN2CCCC(CO)(Cc3cccc(Cl)c3)C2)[nH]n1 (stereo unspecified)	Lmaj promast 68
O=C(c1ccccc1)N1CC(COc2ccccc2)OC(c2cccnc2)O1 (stereo unspecified)	Lmaj promast 54
COc1ccc(OCCN2CCN(C3CC(=O)N(CCC(C)C)C3=O)CC2)cc1 (stereo unspecified)	Lmaj promast 92 (no result: S1P3 antagonist)
O=C(Nc1cc2cc([N+](=O)[O-])ccc2oc1=O)c1cccs1	none
O=C1/C(=C/c2ccccn2)COc2ccccc21	Lmaj promast 100
O=C(NCc1cccnc1)c1cc(Sc2cccc(Cl)c2)nc2ccccc12	Lmaj promast 68
OC(COc1ccc2c(c1)OCO2)CN1CCCCC1 (stereo unspecified)	none
CCOC(=O)C1CCN(Cc2cc(C(C)(C)C)c(O)c(C(C)(C)C)c2)CC1	none
CN(C)S(=O)(=O)c1ccc(C(=O)OCC(=O)NCc2ccco2)cc1	none
O=C1CSC(=Nc2ccc(Cl)cc2)N1Cc1cccnc1	none (no result: Lmaj promast)
O=C(O)CC1CCS(=O)(=O)C1 (stereo unspecified)	none
CCN1/C(=C/c2ccc3cc(C)cc(C)c3[n+]2CC)Sc2cc(C)ccc21	Lmaj promast 100.4
Cc1nnc(N/N=C\c2ccc(-c3ccccc3[N+](=O)[O-])o2)n1N	Lmaj promast 58
CC(=O)Nc1cccc(C(=O)/C=C/c2ccc[nH]2)c1	none (no result: Lmaj promast)
CC[C@@H]1CC=C[C@H]2[C@H]1C(=O)N(Cc1ccccc1)[C@H]2c1ccc2ccccc2c1	none (no result: S1P4 agonist, S1P3 antagonist, Lmaj promast, S1P4 antag)
Cc1cc(C)nc(-n2nc(C)cc2NC(=O)c2cccc(S(=O)(=O)N3CCCCC3)c2)n1	Lmaj promast 72.2 (no result: S1P3 antagonist)
CC1C/C(=C/c2ccccn2)C(=O)/C(=C/c2ccccn2)C1 (stereo unspecified)	Lmaj promast 100, Mdm2 ligase inh 46
O=C(CSc1nc(-c2cccs2)cc(C(F)(F)F)n1)Nc1cc(OCC(F)(F)C(F)F)cc([N+](=O)[O-])c1	Lmaj promast 84 (no result: Mdm2 ligase inh)
CCc1c(C)sc(NC(=O)Cn2nc(C)c([N+](=O)[O-])c2C)c1C(N)=O	none
CNC(=S)N1N=C(c2ccc(C)cc2)CC1c1ccc(OC)cc1 (stereo unspecified)	Lmaj promast 97 (no result: S1P3 antagonist)
Cc1sc2ncnc(NCCCn3ccnc3)c2c1C	Lmaj promast 55.3
O=[N+]([O-])c1cc(S(=O)(=O)NCCN2CCOCC2)ccc1Sc1nnnn1-c1ccccc1	Lmaj promast 86
CCCCN(CC)CCCNC(=O)c1cc2c(=O)n(C)c3ccccc3c2n1C	Lmaj promast 80
Cc1cccc2sc(NNC(=O)c3ccc(S(=O)(=O)N4CCc5ccccc5C4)cc3)nc12	Lmaj promast 99.2 (no result: Mdm2 ligase inh)
c1ccc(OCCN2CCN(Cc3nc(-c4ccc5c(c4)OCO5)no3)CC2)cc1	Lmaj promast 68
C/C(=N\Nc1cc(C)nc(-c2ccccc2)n1)c1cccc([N+](=O)[O-])c1	none
O=C1CC(N(CCc2ccccc2)C(=S)Nc2ccccc2)C(=O)N1c1ccccc1 (stereo unspecified)	none
CCOC(=O)c1sc2c(c1C)C(c1cccs1)C1=C(CCCC1=O)N2 (stereo unspecified)	Lmaj promast 64
O=C1/C(=C/c2ccccn2)SC(=S)N1N1CCOCC1	none (no result: Lmaj promast)
O=C(CNc1n[nH]c(=O)[nH]c1=O)N/N=C/C=C/c1ccccc1	none (no result: Lmaj promast)
O=C(Nc1ccc2c(c1)N(Cc1ccccc1)C(=O)c1ccccc1S2)NC1CC1	Lmaj promast 92 (no result: S1P3 antagonist)
CCOC(=O)C1=C(C)Nc2sc(C(=O)c3ccc(F)cc3)c(N)c2C1c1ccc(C(=O)OC)cc1 (stereo unspecified)	Lmaj promast 91
COc1ccc(NC(=O)CCN2C(=O)c3ccc([N+](=O)[O-])cc3C2=O)c(OC)c1	Lmaj promast 90
Cc1ccc(C(C)C)c(OCc2nn(CC(=O)c3ccc(OC(F)F)cc3)c3[n+]2CCCCC3)c1	Lmaj promast 99
Cc1ccc(NC(=S)NC2CC3CCC(C2)N3Cc2ccco2)c(C)c1 (stereo unspecified)	Lmaj promast 89 (no result: S1P3 antagonist)
O=C(COC(=O)c1cc(-c2cccc(Br)c2)nc2ccccc12)NCC1CCCO1 (stereo unspecified)	none
CSc1ccc(-c2nc(CSCC(=O)NCCCN3CCOCC3)c(C)o2)cc1	none (no result: S1P3 antagonist)
O=S(=O)(/C=C/c1ccccc1)N1CCN(c2nc(-c3cccnc3)nc3ccccc23)CC1	Lmaj promast 52
COc1cccc(C(c2nnnn2C(C)(C)C)N2CCN(C3CCCCC3)CC2)c1OC (stereo unspecified)	none
Cc1cc(OCc2cccc(Cl)c2)c(C)cc1CN1CCOCC1	Lmaj promast 80.7
c1ccc(OCCCCN2CCOCC2)cc1	Lmaj promast 78.7 (no result: S1P3 antagonist)
COC(=O)C1(c2ccccc2)NC(c2cccs2)C2C(=O)N(c3ccccc3)C(=O)C21 (stereo unspecified)	none (no result: S1P3 antagonist, Mdm2 ligase inh)
O=C(NCCCn1ccnc1)C(=O)NCC1OCCN1S(=O)(=O)c1ccc(Cl)cc1 (stereo unspecified)	none (no result: Mdm2 ligase inh)
CN1CCCN(C(=O)c2ccc(Cl)c(S(=O)(=O)N(C)c3ccccc3)c2)CC1	Lmaj promast 72 (no result: S1P3 antagonist)
Cc1ccc(OCCOC(=O)Nc2ccccc2)cc1	none
O=C(Nc1ccc(Cl)c(Cl)c1)N1CCSCC1	Lmaj promast 74.0 (no result: S1P3 antagonist)
CCC(=O)NNc1ncnc2ccccc12	none
OCC1(Cc2ccc(Cl)cc2)CCN(Cc2ccc(F)c(F)c2)CC1	none (no result: Lmaj promast)
N/C(=N\OC(=O)C1CCCCC1)c1ccccn1	none (no result: S1P3 antagonist)
Oc1ccccc1N=Cc1ccc[nH]1	Lmaj promast 100
Cc1ccccc1C1CC(c2cccs2)Nc2nnnn21 (stereo unspecified)	none
